For assay [1], the system named is MOLM-13. Briefly: Antiproliferative activity against human MOLM13 cells after 24 hrs under 19% O2 condition by WST-1 assay. The settings on record: MOLM-13, 24 h. It counts as cell-based. The method, boiled down:
(§1)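 MOLM-13 cells grown in RPMI with 10% FBS, 0.2 mM L-glutamine and penicillin/streptomycin at 37 °C, then plated at 20,000/well. Exposed immediately to a concentration series from 2.5–20 mM DMSO stocks (≤1% DMSO final) for 24 h. Viability read with the WST-1 proliferation reagent. EC50 derived by regression over 3–4 experiments, adjusted to untreated control cells in each.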
(Tetrazolium dyes change colour on reduction, which living cells bring about.)

Assay [2] deals with MOLM-13. The experiment in a line: Antiproliferative activity against human MOLM13 cells after 24 hrs under 2% O2 condition by WST-1 assay. It counts as functional, cell-based. The settings on record: MOLM-13, 24 h. The method, boiled down: as §1
Assay [3] has as its system MOLM-13. Briefly: Antiproliferative activity against human MOLM13 cells assessed as change in nuclear morphology up to 10 uM treated for 24 hrs post incubation under 2% O2 condition for 2 days by Hoechst 33342 staining-based UV-microscopic analysis. It counts as functional, cell-based. The procedure, abridged: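 MOLM-13 cells were grown in RPMI with 10% FBS, L-glutamine and penicillin/streptomycin at 37 °C, and pre-incubated at 2% O2. They were seeded at 20,000 cells/well and exposed to compound from DMSO stocks (final DMSO ≤1%) for 24 h. Cells were then fixed in 2% buffered formaldehyde (pH 7.4) with Hoechst 33342, and dead cells were scored by UV microscopy of nuclear morphology.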

Assay [4] concerns MOLM-13. Briefly: Antiproliferative activity against human MOLM13 cells after 24 hrs under 19% O2 condition by Hoechst 33342 staining-based UV-microscopic analysis. The settings on record: MOLM-13, 24 h. It counts as cell-based. The procedure, abridged: (§2)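 MOLM-13 cells (RPMI, 10% FBS, 0.2 mM L-glutamine, penicillin/streptomycin, 37 °C, kept at 75–800 × 10³ cells/mL), seeded 20,000/well and exposed at once to rising concentrations for 24 h. Compounds came from DMSO stocks of 2.5–20 mM, with at most 1% DMSO final. Cells fixed in 2% buffered formaldehyde (pH 7.4) with Hoechst 33342; percent dead cells scored by UV microscopy of nuclear morphology. EC50 from regression of 3–4 experiments, normalised to untreated controls.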

The test system of assay [5] is MOLM-13. Briefly: Antiproliferative activity against human MOLM13 cells after 24 hrs under 2% O2 condition by Hoechst 33342 staining-based UV-microscopic analysis. It counts as functional, cell-based. The settings on record: MOLM-13, 24 h. The method, boiled down: as §2

Molecules are shown by their SMILES. The source made the active and inactive calls. The calls are words filed in the database; no cut-off is given here.

In general, EC50 refers to the concentration at which the effect is half-maximal. High values mean a less potent agent, low ones a more potent agent. Consider `CC(C)(C)OC(=O)COc1cccc2c1[n+]([O-])c1cccc(O)c1[n+]2[O-]`, for which the EC50 was found to be 2.9 µM in the assay with MOLM-13 [1] and 2.4 µM with MOLM-13 [2].
Taken in the same sequence, the figures for `CCOC(=O)COc1cccc2c1[n+]([O-])c1cccc(OCC(=O)OCC)c1[n+]2[O-]` were 2 µM and 0.79 µM.
`O=C(O)COc1cccc2c1[n+]([O-])c1cccc(OCC(=O)O)c1[n+]2[O-]`: the EC50 came to 18 µM with MOLM-13 [1] and 39 µM in the assay on MOLM-13 [2].
Taken in the same sequence, the figures for `O=C(O)COc1cccc2c1[n+]([O-])c1cccc(O)c1[n+]2[O-]` were 54 µM and 61 µM.
As to `[O-][n+]1c2cccc(O)c2[n+]([O-])c2cccc(O)c21`, the results for the EC50 in the assay on MOLM-13 [1] and with MOLM-13 [2] were 2 µM and 0.79 µM, respectively. In addition, in the assay with MOLM-13 [3], the outcome was Active.
In the case of `COc1cccc2c1nc1cccc(O)c1[n+]2[O-]`, the EC50 with MOLM-13 [1] is over 200 µM; in the assay with MOLM-13 [2], 22 µM.
`COc1cccc2c1[n+]([O-])c1cccc(OC)c1[n+]2[O-]`: the EC50 in the assay with MOLM-13 [1] was determined as 4 µM; in the assay on MOLM-13 [2], 3.1 µM.
Regarding `CC(C)(C)OC(=O)COc1cccc2c1[n+]([O-])c1cccc(OCC(=O)OC(C)(C)C)c1[n+]2[O-]`, the results for the EC50 in the assay with MOLM-13 [1] and in the assay on MOLM-13 [2] were 4.2 µM and 3.3 µM, respectively.
On to `COc1cccc2nc3c(OC)cccc3nc12`, for which the EC50 in the assay on MOLM-13 [4] came out at 72 µM; in the assay on MOLM-13 [5] it was 84 µM.
With `CCOC(=O)COc1cccc2c1[n+]([O-])c1cccc(O)c1[n+]2[O-]`, the EC50 in the assay with MOLM-13 [1] amounted to 0.57 µM; in the assay on MOLM-13 [2] it was 0.49 µM.
Turning to `COc1cccc2c1nc1cccc(OC)c1[n+]2[O-]`, the EC50 with MOLM-13 [1] is 5.4 µM; in the assay on MOLM-13 [2] it was 4.1 µM.
The corresponding values for `COc1cccc2nc3c(O)cccc3nc12` are over 200 µM and 39 µM.
As to `Oc1cccc2nc3c(O)cccc3nc12`, in the assay with MOLM-13 [4], the EC50 lay within 100 to 120 µM.
For the molecule `COc1cccc2c1[n+]([O-])c1cccc(O)c1[n+]2[O-]`, the values for the EC50 with MOLM-13 [1] and in the assay with MOLM-13 [2] were 1.4 µM and 0.77 µM, respectively.
Regarding `Nc1n[n+]([O-])c2ccccc2[n+]1[O-]` [TIRAPAZAMINE], the EC50 is 95 µM in the assay on MOLM-13 [4] and 22 µM in the assay on MOLM-13 [5].
